Reference: ChEMBL document CHEMBL1143104, “Identification and characterization of pyrrolidine diastereoisomers as potent functional agonists and antagonists of the human melanocortin-4 receptor” (Bioorg Med Chem Lett, 2008)

Key:
[1] = molecular target: T1, Melanocortin receptor 4 (Homo sapiens, UniProt P32245); assay: Displacement of [125I]NDP-MSH from human MC4 receptor expressed in HEK293 cells; type: cell-based
Outline: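 HEK293 cells expressing human MC4R, radioligand competition binding with [125I]-NDP-MSH. Ki values are the average of two or more independent measurements.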

[2] = molecular target: T1, Melanocortin receptor 4; assay: Agonist activity at human MC4 receptor expressed in CHO cells assessed as accumulation of cAMP production; type: functional, cell-based
Outline: (§1)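 CHO cells transfected with human MC4R were stimulated by compound and accumulated cAMP was measured by ELISA. Intrinsic activity is expressed relative to α-MSH. Representative experiments were run 2–8 times.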

[3] = molecular target: T1, Melanocortin receptor 4; assay: Intrinsic activity at human MC4 receptor expressed in CHO cells assessed as accumulation of cAMP production relative to alphaMSH; type: functional, cell-based; outline: as §1
[4] = molecular target: T1, Melanocortin receptor 4; assay: Antagonist activity at human MC4 receptor expressed in CHO cells assessed as inhibition of alpha-MSH-stimulated cAMP production; type: functional, cell-based
Outline: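 CHO cells transfected with human MC4R were tested for dose-dependent inhibition of α-MSH-stimulated cAMP accumulation, measured by ELISA. IC50 was derived. Representative experiments were run 2–8 times.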

[5] = molecular target: Melanocyte-stimulating hormone receptor (Homo sapiens, UniProt Q01726); assay: Binding affinity to MC1R
Melanocyte-stimulating hormone receptor, sequence (Q01726 whole entry): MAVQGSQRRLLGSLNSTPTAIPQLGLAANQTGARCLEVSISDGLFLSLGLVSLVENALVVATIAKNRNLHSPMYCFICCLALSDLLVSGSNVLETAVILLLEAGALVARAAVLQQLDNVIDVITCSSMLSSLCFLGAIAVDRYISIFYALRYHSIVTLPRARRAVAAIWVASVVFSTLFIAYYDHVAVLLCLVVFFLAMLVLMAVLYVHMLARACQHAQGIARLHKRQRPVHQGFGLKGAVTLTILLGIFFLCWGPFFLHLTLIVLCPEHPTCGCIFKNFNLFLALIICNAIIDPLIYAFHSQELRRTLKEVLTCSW

[6] = molecular target: Melanocortin receptor 3 (Homo sapiens, UniProt P41968); assay: Binding affinity to MC3R
Melanocortin receptor 3, sequence (P41968 whole entry): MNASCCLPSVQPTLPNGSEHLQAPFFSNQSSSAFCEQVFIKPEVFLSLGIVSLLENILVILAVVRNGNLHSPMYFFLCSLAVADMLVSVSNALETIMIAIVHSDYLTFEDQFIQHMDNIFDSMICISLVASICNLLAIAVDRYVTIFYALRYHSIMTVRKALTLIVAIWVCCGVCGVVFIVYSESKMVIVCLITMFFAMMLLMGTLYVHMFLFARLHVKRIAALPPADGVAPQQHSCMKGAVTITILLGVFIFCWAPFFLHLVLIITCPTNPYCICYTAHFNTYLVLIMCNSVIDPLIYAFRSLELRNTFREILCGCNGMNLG

[7] = molecular target: Melanocortin receptor 5 (Homo sapiens, UniProt P33032); assay: Binding affinity to MC5R
Melanocortin receptor 5, sequence (P33032 whole entry): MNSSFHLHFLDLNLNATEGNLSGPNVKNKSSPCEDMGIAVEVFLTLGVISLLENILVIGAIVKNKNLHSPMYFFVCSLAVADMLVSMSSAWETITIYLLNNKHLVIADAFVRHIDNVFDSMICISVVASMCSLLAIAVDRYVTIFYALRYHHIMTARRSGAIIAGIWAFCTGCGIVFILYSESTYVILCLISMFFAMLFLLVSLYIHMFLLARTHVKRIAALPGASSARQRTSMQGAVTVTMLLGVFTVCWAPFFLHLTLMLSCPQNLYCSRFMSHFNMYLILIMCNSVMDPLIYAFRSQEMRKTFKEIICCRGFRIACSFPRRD

[8] = Clearance in rat at 2.5 mg/kg, iv; type: ADME, organism-based; set-up: dose 2.5 mg/kg, route intravenous; conditions: in vivo
Outline: (§2)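 Rat pharmacokinetics: single 2.5 mg/kg iv injection and separately 10 mg/kg oral gavage. Plasma CL, Vd, t1/2, AUC, Cmax, Tmax and oral bioavailability were derived. Whole-brain concentration was measured at 1 and 4 h after oral dosing and expressed as a brain/plasma ratio. Values are the average of three animals.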

[9] = Volume of distribution in rat in rat at 2.5 mg/kg, iv; type: ADME, organism-based; set-up: dose 2.5 mg/kg, route intravenous; conditions: in vivo; outline: as §2
[10] = Half life in rat at 2.5 mg/kg, iv; type: ADME, organism-based; set-up: dose 2.5 mg/kg, route intravenous; conditions: in vivo; outline: as §2
[11] = AUC in rat at 2.5 mg/kg, iv; type: ADME, organism-based; set-up: dose 2.5 mg/kg, route intravenous; conditions: plasma; outline: as §2
[12] = Cmax in rat at 10 mg/kg, po; type: ADME, organism-based; set-up: dose 10 mg/kg, route oral; conditions: in vivo; outline: as §2
[13] = Tmax in rat at 10 mg/kg, po; type: ADME, organism-based; set-up: dose 10 mg/kg, route oral; conditions: in vivo; outline: as §2
[14] = AUC in rat at 10 mg/kg, po; type: ADME, organism-based; set-up: dose 10 mg/kg, route oral; conditions: plasma; outline: as §2
[15] = Drug level in rat brain at 10 mg/kg, po after 4 hrs; type: ADME, organism-based; set-up: dose 10 mg/kg, route oral; conditions: read-out: Drug uptake; outline: as §2
[16] = Ratio of drug level in brain to plasma in rat at 10 mg/kg, po after 4 hrs; type: ADME, organism-based; set-up: dose 10 mg/kg, route oral; conditions: read-out: BPR; outline: as §2
[17] = Bioavailability in rat at 10 mg/kg, po; type: ADME, organism-based; conditions: in vivo; outline: as §2
[18] = Apparent permeability across human Caco-2 cells from apical to basolateral side; type: ADME, cell-based
Outline: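 Caco-2 monolayer permeability, apical-to-basolateral Papp in nm/s. The (b to a)/(a to b) ratio was also determined as an efflux measure.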

[19] = tested on: Caco-2; assay: Ratio of permeability across human Caco-2 cells from basolateral to apical side to apical to basolateral side; type: ADME, cell-based
[20] = Distribution coefficient, log D by shake flask method; type: physicochemical; conditions: octanol/water
Outline: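 log D was measured by the shake-flask method.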

[21] = Ratio of drug level in brain to plasma in po dosed DIO rat after 7 days; type: ADME, organism-based; conditions: read-out: BPR
Outline: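 Chronic study in DIO rats given 3, 10 or 30 mg/kg orally once daily. A satellite group was sampled on day 1 and day 7 for plasma concentration-time profiles and brain/plasma ratio.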

T1 sequence (P32245 whole entry): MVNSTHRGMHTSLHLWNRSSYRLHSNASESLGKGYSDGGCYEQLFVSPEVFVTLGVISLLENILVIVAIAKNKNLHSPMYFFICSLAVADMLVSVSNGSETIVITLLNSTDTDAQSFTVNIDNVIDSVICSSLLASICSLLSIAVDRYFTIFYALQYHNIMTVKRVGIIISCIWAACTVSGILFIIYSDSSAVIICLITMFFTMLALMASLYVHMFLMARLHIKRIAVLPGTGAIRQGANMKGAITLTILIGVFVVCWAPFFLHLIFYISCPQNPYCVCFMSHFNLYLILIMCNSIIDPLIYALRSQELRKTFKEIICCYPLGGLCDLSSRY

Row | Structure (SMILES) | Ki [1] | EC50 [2] | Intrinsic activity [3] | further results
1 | Cc1ccc(N2CCN(C(=O)[C@@H]3CN(C4CCOCC4)C[C@H]3c3ccc(Cl)cc3)CC2)c([C@@H](NC(=O)[C@H](C)N)C(C)C)c1 | 0.001 µM | 0.0052 µM | 38% | –
2 | CC(C)[C@H](NC(=O)CCN(C)C)c1cccc(F)c1N1CCN(C(=O)[C@@H]2CN(C(C)C)C[C@H]2c2ccc(Cl)cc2)CC1 | 0.0053 µM | 0.02 µM | 103% | –
3 | Cc1ccc(N2CCN(C(=O)[C@@H]3CN(C4CCOCC4)C[C@H]3c3ccc(Cl)cc3)CC2)c([C@@H](NC(=O)CCN)C(C)C)c1 | 0.0022 µM | 0.006 µM | 107% | –
4 | Cc1ccc(N2CCN(C(=O)[C@H]3CN(C4CCOCC4)C[C@@H]3c3ccc(Cl)cc3)CC2)c([C@@H](NC(=O)CCN(C)C)C(C)C)c1 | 0.0047 µM | – | 10% | IC50 [4]: 0.064 µM; Ki [5]: 0.12 µM; Ki [6]: 1.3 µM; Ki [7]: 0.53 µM; clearance [8]: 4.92 L/h/kg; Vd [9]: 75 L/kg; half-life [10]: 11 h; AUC [11]: 0.455 µg·h/mL; Cmax [12]: 0.017 µg/mL; Tmax [13]: 2 h; AUC [14]: 0.161 µg·h/mL; concentration at 4 h [15]: 18 ng/g; Kp at 4 h [16]: 1; bioavailability [17]: 14%
5 | Cc1ccc(N2CCN(C(=O)[C@@H]3CN(C4CCOCC4)C[C@H]3c3ccc(Cl)cc3)CC2)c([C@@H](NC(=O)CCN(C)C)C(C)C)c1 (stereo in doubt; 13b-1) | 0.001 µM | 0.0038 µM | – | Ki [6]: 0.26 µM; Ki [7]: 0.8 µM; clearance [8]: 7.74 L/h/kg; Vd [9]: 80 L/kg; half-life [10]: 7.1 h; AUC [11]: 0.307 µg·h/mL; Cmax [12]: 0.014 µg/mL; Tmax [13]: 2.7 h; AUC [14]: 0.114 µg·h/mL; concentration at 4 h [15]: 19 ng/g; Kp at 4 h [16]: 3; Papp A→B [18]: 1.6 nm/s; Ratio [19]: 23; logD [20]: 2.6; Kp at 168 h [21]: > 10; bioavailability [17]: 10%
6 | Cc1ccc(N2CCN(C(=O)[C@@H]3CN(C4CCOCC4)C[C@H]3c3ccc(Cl)cc3)CC2)c([C@@H](NC(=O)[C@@H](C)N)C(C)C)c1 | 0.0073 µM | 0.017 µM | 56% | –
7 | COc1cccc([C@@H]2CN(C(C)C)C[C@H]2C(=O)N2CCN(c3c(F)cccc3[C@@H](NC(=O)CCN(C)C)C(C)C)CC2)c1 | 3.7 µM | – | – | –
8 | Cc1ccc(N2CCN(C(=O)[C@@H]3CN(C4CCOCC4)C[C@H]3c3ccc(Cl)cc3)CC2)c([C@H](C(C)C)N(C)C)c1 | 0.0053 µM | – | 35% | –
9 | CC(C)[C@H](NC(=O)CCN(C)C)c1cccc(F)c1N1CCN(C(=O)[C@@H]2CN(C(C)C)C[C@H]2c2cccc(Cl)c2)CC1 | 0.37 µM | – | – | –
10 | Cc1ccc(N2CCN(C(=O)[C@@H]3CN(C4CCOCC4)C[C@H]3c3ccc(Cl)cc3)CC2)c([C@@H](NC(=O)CN)C(C)C)c1 | 0.002 µM | 0.0091 µM | 114% | –

Continued, in another order:

Row | Ki [1] | EC50 [2] | Intrinsic activity [3] | Structure (SMILES) | further results
11 | 7.8 µM | – | – | CC(C)[C@H](NC(=O)CCN(C)C)c1cccc(F)c1N1CCN(C(=O)[C@@H]2CN(C(C)C)C[C@H]2c2cc(F)cc(F)c2)CC1 | –
12 | 0.0075 µM | – | 24% | CC(C)[C@H](NC(=O)CCN(C)C)c1cccc(F)c1N1CCN(C(=O)[C@@H]2CN(C(C)C)C[C@H]2c2ccc(Cl)cc2Cl)CC1 | IC50 [4]: 0.56 µM
13 | 0.26 µM | 0.41 µM | 78% | CC(C)[C@H](NC(=O)CCN(C)C)c1cccc(F)c1N1CCN(C(=O)[C@@H]2CN(C(C)C)C[C@H]2c2ccc(F)c(Cl)c2)CC1 | –
14 | 0.56 µM | – | – | CC(C)[C@H](NC(=O)CCN(C)C)c1cccc(F)c1N1CCN(C(=O)[C@@H]2CN(C(C)C)C[C@H]2c2cccc(F)c2)CC1 | –
15 | 0.061 µM | – | – | CC(C)[C@H](NC(=O)CCN(C)C)c1cccc(F)c1N1CCN(C(=O)[C@@H]2CN(C(C)C)C[C@H]2c2ccc(C(F)(F)F)cc2F)CC1 | –
